Assay results reported in ChEMBL document CHEMBL1772943, “Potent, selective, and orally available benzoisothiazolone phosphomannose isomerase inhibitors as probes for congenital disorder of glycosylation Ia” (J Med Chem, 2011).
pIC50: −log10 of the molar value. Converted amounts (≈) assume the structure as drawn.

How the values were obtained:
[1] = Solubility of the compound at pH 7.4; assay type: physicochemical; conditions: buffer
[2] = Metabolic stability of the compound in mouse liver microsomes assessed as compound remaining at 10 uM after 1 hr by LC/MS/MS analysis; assay type: ADME, Microsome; conditions: read-out: Stability
How it was run: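 Mouse liver microsomes at 0.5 mg/ml, test article at 10 μM, duplicate, 37 °C. Aliquots at t=0 and t=1 h; % parent remaining by LC/MS/MS. Positive control phenacetin conversion to acetaminophen; negative control NADPH-deficient mixture.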

Phosphomannomutase 2 = target: T1, Phosphomannomutase 2 (Homo sapiens, UniProt O15305); experiment: Inhibition of human purified PMM2
T1 sequence (O15305 whole entry): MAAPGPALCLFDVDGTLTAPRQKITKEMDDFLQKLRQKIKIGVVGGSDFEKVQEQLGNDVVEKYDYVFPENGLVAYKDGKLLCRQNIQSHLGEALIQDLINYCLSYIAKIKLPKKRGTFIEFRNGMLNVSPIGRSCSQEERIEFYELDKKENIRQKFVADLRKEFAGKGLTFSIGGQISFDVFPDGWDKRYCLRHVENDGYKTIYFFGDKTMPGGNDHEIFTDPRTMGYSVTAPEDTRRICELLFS

[3] = Metabolic stability of the compound in mouse plasma assessed as compound remaining at 10 uM after 3 hrs by LC/MS/MS analysis; assay type: ADME, cell-free; conditions: read-out: Stability
How it was run: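 Fresh mouse plasma with test article at 10 μM, run in duplicate at 37 °C. Sampled at t=0 and t=3 h; % parent remaining quantified by LC/MS/MS.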

HeLa = experiment: Cytotoxicity against human HeLa cells at 12.5 to 100 uM after 2 hrs; assay type: cell-based
How it was run: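 HeLa cells at 70% confluency were preincubated with compound for 2 h at 37°C. They were then labelled with 50 μCi/mL ³H-mannose and 5 μCi/mL ³⁵S-Met/Cys for 1 h at 37°C, washed, and lysed in 10 mM Tris pH 7.4 with 1% NP-40. Proteins were precipitated with 10% TCA. ³⁵S incorporation read protein synthesis and toxicity; DMSO-treated cells served as the reference.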

[4] = target: T2, Mannose-6-phosphate isomerase (Homo sapiens, UniProt P34949); experiment: Inhibition of human purified phosphomannose isomerase
T2 sequence (P34949 whole entry): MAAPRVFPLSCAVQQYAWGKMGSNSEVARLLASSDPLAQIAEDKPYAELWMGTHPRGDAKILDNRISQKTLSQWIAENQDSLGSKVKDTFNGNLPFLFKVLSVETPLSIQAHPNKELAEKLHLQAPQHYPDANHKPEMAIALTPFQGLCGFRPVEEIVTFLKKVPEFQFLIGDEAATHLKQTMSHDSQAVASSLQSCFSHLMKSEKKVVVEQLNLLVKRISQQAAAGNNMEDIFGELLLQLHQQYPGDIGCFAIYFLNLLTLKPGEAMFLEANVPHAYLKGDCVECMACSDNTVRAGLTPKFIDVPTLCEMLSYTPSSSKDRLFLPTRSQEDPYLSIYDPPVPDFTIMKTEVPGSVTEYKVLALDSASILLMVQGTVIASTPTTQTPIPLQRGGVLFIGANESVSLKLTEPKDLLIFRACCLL

Liver = experiment: Metabolic stability of the compound in rat liver S9 fraction at 10 uM after 2 hrs by LCMS analysis in presence of GSH transferase; assay type: ADME, subcellular; conditions: s9, 2 h
How it was run: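 The reaction was quenched by acetonitrile precipitation, and the supernatant was dried and reconstituted. Positive-ion electrospray LCMS tracked parent compound and GSH conjugates. Run in triplicate, with diclofenac as positive control.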

[5] = Cmax in C57BL/6 mouse at 20 mg/kg, po; assay type: ADME, organism-based; set-up: dose 20 mg/kg, route oral; conditions: in vivo
How it was run: (§1)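 C57BL/6 mice, n=3 per dose, given single oral dose of 20 mg/kg (5 mg/kg IV arm run in parallel). Animals sacrificed for blood at 0.5, 1, 2, 4 and 6 hr after oral dosing; plasma separated by centrifugation, stored at -20°C, extracted with 2-fold excess acetonitrile, vortexed 3 min, centrifuged 15 min (7500g), supernatant quantified by LCMS.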

[6] = AUC (0 to t) in C57BL/6 mouse at 20 mg/kg, po; assay type: ADME, organism-based; set-up: dose 20 mg/kg, route oral; conditions: plasma; how it was run: as §1
[7] = Half life in C57BL/6 mouse at 20 mg/kg, po; assay type: ADME, organism-based; set-up: dose 20 mg/kg, route oral; conditions: in vivo
How it was run: (§2)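 C57BL/6 mice, n=3 per dose, dosed 5 mg/kg IV and 20 mg/kg PO. Blood collected at PO 0.5, 1, 2, 4, 6 hr and IV 10 min, 0.5, 1, 2, 4, 6 hr. Plasma separated by centrifugation, stored at -20°C, extracted with 2-fold excess acetonitrile (vortex 3 min, 15 min at 7500g), supernatant analysed by LCMS.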

Mus musculus = experiment: Oral bioavailability in C57BL/6 mouse at 20 mg/kg; assay type: ADME, organism-based; conditions: in vivo; how it was run: as §2
in vivo = conditions: C57BL/6, mouse, po, 20 mg/kg
[8] = Inhibition of human purified phosphomannose isomerase

Structure (SMILES) | pIC50 (Phosphomannomutase 2) | pIC50 [4] | other results
Cc1ccc(C)c(-n2sc3ccc(F)cc3c2=O)c1 |  |  | solubility [1]: 11 µg/mL (≈ 40.2 µM); remaining at 1 h, 10 µM [2]: 81%
O=c1c2ccccc2sn1-c1cccc(Cl)c1 | < 4.70 |  | 
CC(C)(C)c1ccc(-n2sc3ccccc3c2=O)cc1 | < 4.70 |  | solubility [1]: 2.5 µg/mL (≈ 8.82 µM); remaining at 3 h, 10 µM [3]: 10%; remaining at 1 h, 10 µM [2]: 62%; Activity (HeLa): Non-toxic
NC(=O)C1(NC(=O)CCCSc2ccc(Cl)cc2Cl)Cc2ccccc2C1 |  | 4.85 | 
Cc1ccc(-n2sc3ccccc3c2=O)cc1 | < 4.70 | 5.28 | 
COc1cccc(-n2sc3ccccc3c2=O)c1 | < 5.00 |  | 
O=c1c2cc(F)ccc2sn1-c1ccccc1F | < 4.70 |  | 
CN(C)c1ccc(-n2sc3ccccc3c2=O)cc1 | 4.88 | 5.72 | 
NC(=O)C1(NC(=O)CCCNc2ccc(Cl)cc2Cl)Cc2ccccc2C1 |  | 4.30 | 
CCOC(=O)c1ccc(-n2sc3ccccc3c2=O)cc1 | < 4.70 |  | 
O=c1c2cc(F)ccc2sn1-c1ccc(F)cc1 | < 4.10 |  | 
O=c1c2ccccc2sn1-c1ccc2ccccc2c1 | < 4.70 |  | 
Cc1ccc(C)c(-n2sc3ccccc3c2=O)c1 |  | 5.18 | 
O=c1c2cc(F)ccc2sn1-c1ccccc1 | < 4.10 |  | solubility [1]: 3.8 µg/mL (≈ 15.5 µM); remaining at 3 h, 10 µM [3]: 99%; Stability (Liver): Stable; remaining at 1 h, 10 µM [2]: 85%; Activity (HeLa): Non-toxic; Cmax [5]: 162 nM; AUC(0-t) [6]: 0.305 µM·h; half-life [7]: 1.3 h; F (Mus musculus): 35%; Tmax (in vivo): 0.75 h
Cc1cccc(-n2sc3ccccc3c2=O)c1 | < 4.70 |  | 
O=c1c2ccccc2sn1-c1cccc(I)c1 | < 4.70 |  | 
CN(C)c1cccc(-n2sc3ccccc3c2=O)c1 | < 4.70 |  | 
O=c1c2ccccc2sn1-c1ccc(C(F)(F)F)cc1 | < 4.70 | < 4.70 | 
O=c1c2cc(F)ccc2sn1-c1ccc(Cl)cc1 | < 4.70 |  | 
Cc1ccccc1-n1sc2cc(F)ccc2c1=O | < 4.70 |  | 
Cc1ccc(C)c(-n2sc3cc(F)ccc3c2=O)c1 |  | 6.00 | solubility [1]: 22.5 µg/mL (≈ 82.3 µM); remaining at 3 h, 10 µM [3]: 48%; remaining at 1 h, 10 µM [2]: 82.3%
O=c1c2ccccc2sn1-c1ccc(Cl)cc1 | < 4.70 |  | 
O=c1c2ccccc2sn1-c1cccc(C(F)(F)F)c1 | 4.86 |  | 
O=c1c2cc(F)ccc2sn1-c1cccc(F)c1 | < 4.70 |  | 
O=C1c2ccccc2SC1c1ccccc1 (stereo not drawn) |  | < 5.00 | 
NC(=O)C1(NC(=O)CCCOc2ccc(Cl)cc2Cl)Cc2ccccc2C1 |  |  | pIC50 [8]: 4.40
Cc1ccc(C)c(N2Cc3ccccc3C2=O)c1 |  | < 5.00 | 
